Results on 38 variants are retold here after the RNAGym collection of RNA variant scans (doi:10.1126/science.aae0568).

This sample holds only a part of the variants without activity.

First the molecules themselves.
B1: tRNA (parent)
chain: GUUCCGUUGGCGUAAUGGUAACGCGUCUCCCUCCUAAGGAGAAGACUGCGGGUUCGAGUCCCGUACGGAACG

Variants of B1 are the subject of the data set. Kind of data set: yeast fitness relative to wild type (ratio to wild type); higher = fitter; tRNA-Arg(CCU), competitive growth, 37 C, YPD. The procedure, abridged:
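Start and end populations of a pooled competition were compared by 100-nucleotide paired-end sequencing of gene amplicons. The Saccharomyces cerevisiae strains carried tRNA-Arg(CCU) gene variants at the native genomic locus, synthesised with a 3% per-site mutation rate at 69 sites, and competed in YPD at 37°C for 24 hours in six parallel replicates. Darwinian fitness relative to wild type was based on the change in genotype frequencies. Genotypes required ≥ 100 starting reads, and estimates < 0.5 were set to 0.5.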
GUUCCGUUGGCGUAAUGGUAACGCGUCUCGCUCCUAAGGAGACGACUGCGGGUUCGAGUCCUGUACGGAACG: the yeast fitness was 0.533. With GUUCCGUUGGCGUAAUGGUAACGCGUCUCACUCCUAAGGAGAAGACUGCGCGUUCGAGUCCGGUACGGAACG, the yeast fitness is ≤ 0.5. With GUUCCGUUGGCGUAAUGGUAACGCGUCUCGCUCCUAAGGAGUAGGCUGCGGGUUCGAGUCUCGUACAGAACG, the yeast fitness is ≤ 0.5. Consider GUUCCGUUGGCGUAAUGGUAACGCGUCUCGCUCCUAAGGAGACGACUGCGGGUUCGAGUGCCGUAUGGAACG, for which the yeast fitness was ≤ 0.5. In the case of GUUCCGUUGGCGUAAUGGUAACGCGUCUCGCUCCUAAGGAGAAGACUGCGGGUUCGUGUCCCGUAUGGAUCG, the yeast fitness was ≤ 0.5. For the variant GUUCCGUUGGCGUAAUGGUAACGCGUCUCGCUCCUAAGGAGAAGACUGCGGGUUCGUGUCCCGUACGGAACG, the yeast fitness turned out to be 0.609. GUUCCGUUGGCGUAAUGGUAACGCGUCUCGCUCCUAAGGAGAAGACUGCGGGUUCGGGUCCCGUACGGAACG: the yeast fitness was 0.616.

For GUUCCGUUGGCGUAAUGGUAACGCGUCUCACUCCUAAGGAGAAGACUGCGGGUUCAAGUGCCGUACGGAACG, the yeast fitness is ≤ 0.5. Consider GUUCCGUUGGCGUAAUGGUAACGCGUCUCGCUCCUAAGGAGAAGACUGCGGGUUCGAGUCCCGUACGGCACG, for which the yeast fitness was 0.687. As for GUUCCGUUGGCGUAAUGGUAACGCGUCUCGCUCCUAAGGAGAAGACUGCGGGUUCGAGUCCCGUACGGGACG, the figure is ≤ 0.5; as for GUUCCGUUGGCGUAAUGGUAACGCGUCUCACUCCUAAGGAGAAAUCUGCGGGUUCGAGUCCUGUACGGAACG, ≤ 0.5.

As for GUUCCGUUGGCGUAAUGGUAACGCGUCUCACUCCUAAGGAGAAGACUGCGGGCUCGAGUCCCGUACGGAACG, the yeast fitness stood at 0.82. With GUUCCGUUGGCGUAAUGGUAACGCGUCUCACUCCUAAGGACAAGACUGCGGGUUCGAGUCCCGUACGGAACG, the yeast fitness amounted to 0.796. For the variant GUUCCGUUGGCGUAAUGGUAACGCGUCUCGCUCCUGAGGAGAAGACUGCGGGUUCGAGUCCCGUACGGAACG, the yeast fitness came to 0.679. Consider GUUCCGUUGGCGUAAUGGUAACGCGUCUCGCUCCUCAGGAGAAGACUGCGGGUUCGAGUCCCGUACGGAACG, for which the yeast fitness was found to be 0.561. Regarding GUUCCGUUGGCGUAAUGGUAACGCGUCUCGCUCCUUAGGAGAAGACUGCGGGUUCGAGUCCCGUACGGAACG, the yeast fitness came to 0.538. On to GUUCCGUUGGCGUAAUGGUAACGCGUCUCACUCCUAAGGAGAAGACCGCGGGUUCGAGUCCCGUACGGAACG, for which the yeast fitness stood at 0.775. The figure for GUUCCGUUGGCGUAAUGGUAACGCGUCUCGCUCCUAAGGAGAAGACUGCGGGUUCGGGUCCCAUACGGAACG is ≤ 0.5. Turning to GUUCCGUUGGCGUAAUGGUAACGCGUCUCACUCCUAAGGAGAACACUGCGGGUUCGAGACCCGUACGGAACG, the yeast fitness is ≤ 0.5. For the variant GUUCCGUUGGCGUAAUGGUAACGCGUCUCACUCCUAAGGAGAAGACUGCGGAUUCGAGUCCCGUACGGAACG, the yeast fitness came out at 0.813. Turning to GUUCCGUUGGCGUAAUGGUAACGCGUCUCGCUCCUAAGGAGAAGACUGCGGGUUCGAGUCCCGUACGGAACG, the yeast fitness amounted to 0.68. On to GUUCCGUUGGCGUAAUGGUAACGCGUCUCACUCCUAAGGAGAAGACCGCGGGUUCGAAUCCCGUACGGUACG, for which the yeast fitness came out at 0.563. Take GUUCCGUUGGCGUAAUGGUAACGCGUCUCACUCCUAAGGAGAAGACUGCGGGUACGCGUCCCGUACGGAACG: the yeast fitness stood at 0.548. In the case of GUUCCGUUGGCGUAAUGGUAACGCGUCUCGCUCCUAAGGAGUAGGCUGCGGGUUCGAGUCCCGUACGGAACG, the yeast fitness is ≤ 0.5.

Regarding GUUCCGUUGGCGUAAUGGUAACGCGUCUCACGCCUAAGGAGAAGACUGCGGGUUCGAGUCCCGUACAGCACG, the yeast fitness was ≤ 0.5. Consider GUUCCGUUGGCGUAAUGGUAACGCGUCUCACUCCUAAGGAGAAGACUCCGGGUUCGAGUCCCGUACGGAACG, for which the yeast fitness came out at 0.797. As for GUUCCGUUGGCGUAAUGGUAACGCGUCUCACUCCUAAGGAAAAGACCGCGGGUUCGAGUCCCGUACGGAACG, the figure is 0.559; as for GUUCCGUUGGCGUAAUGGUAACGCGUCUCACUCCCAUGGAGAAGACUGCGGGUUCGAGUCCCGUACGGAACG, 0.547; as for GUUCCGUUGGCGUAAUGGUAACGCGUCUCGCUCCUAAGGAGAAGCUUGCGGGUUCGAGUCCCGUACGGAACG, 0.612. GUUCCGUUGGCGUAAUGGUAACGCGUCUCACUCCUAAGGAGAAGACUGCAGGUUCGAGUCCCGUCCGGAACG: the yeast fitness was 0.628. Consider GUUCCGUUGGCGUAAUGGUAACGCGUCUCGCUCCUAAGGAGAAGACUGCGGGUUCGAGUCCCGUGCGGAACG, for which the yeast fitness was found to be 0.639. Turning to GUUCCGUUGGCGUAAUGGUAACGCGUCUCACUCCUAAGGAGAAGACUGCGGGUUCGAGUCCCGUAAGGAACG, the yeast fitness was 0.636.

With GUUCCGUUGGCGUAAUGGUAACGCGUCUCACUCCUAAGGAGAAGACUGCGCGUUCGAGUCCCGUACGGAACG, the yeast fitness turned out to be 0.508. Consider GUUCCGUUGGCGUAAUGGUAACGCGUCUCACUCCUAAGGAGAAGACUGCGAGUUCGAGUCCCGUACGGAACG, for which the yeast fitness stood at 0.774. Turning to GUUCCGUUGGCGUAAUGGUAACGCGUCUCGCUCCUAAGGAGCAGACUGCGGGUUCGAGUCCCGUACGGAACG, the yeast fitness is 0.631. Turning to GUUCCGUUGGCGUAAUGGUAACGCGUCUCGCUCCUAAGGAGGAGACUGCGGGUUCGAGUCCCGUACGGAACG, the yeast fitness amounted to 0.626. As to GUUCCGUUGGCGUAAUGGUAACGCGUCUCACUCCAAAGGAGAAGACUGCGGGUUCGAGUCGCGUACGGAACG, the yeast fitness is ≤ 0.5. GUUCCGUUGGCGUAAUGGUAACGCGUCUCGCUCCUAAGGAGAAGGCUGCGGGUUCAAGUCCCGUACGGAACG: the yeast fitness amounted to 0.526.
